In paper PMC11864002 (Journal of Enzyme Inhibition and Medicinal Chemistry, 2025):
Residue numbers refer to the chain shown, from its start. Several values for one entry are separate records, joined by “and”; a condition that tells them apart may be missing. Equal values may be shown once.

How the values were obtained:
MalA R400H [1] = target: T1, MalA R400H (Saccharolobus solfataricus, UniProt D0KQM8, R400H); test: Inhibition kinetics; type: biochemical, Saccharolobus solfataricus 98/2
T1 sequence (D0KQM8 1-700 R400H): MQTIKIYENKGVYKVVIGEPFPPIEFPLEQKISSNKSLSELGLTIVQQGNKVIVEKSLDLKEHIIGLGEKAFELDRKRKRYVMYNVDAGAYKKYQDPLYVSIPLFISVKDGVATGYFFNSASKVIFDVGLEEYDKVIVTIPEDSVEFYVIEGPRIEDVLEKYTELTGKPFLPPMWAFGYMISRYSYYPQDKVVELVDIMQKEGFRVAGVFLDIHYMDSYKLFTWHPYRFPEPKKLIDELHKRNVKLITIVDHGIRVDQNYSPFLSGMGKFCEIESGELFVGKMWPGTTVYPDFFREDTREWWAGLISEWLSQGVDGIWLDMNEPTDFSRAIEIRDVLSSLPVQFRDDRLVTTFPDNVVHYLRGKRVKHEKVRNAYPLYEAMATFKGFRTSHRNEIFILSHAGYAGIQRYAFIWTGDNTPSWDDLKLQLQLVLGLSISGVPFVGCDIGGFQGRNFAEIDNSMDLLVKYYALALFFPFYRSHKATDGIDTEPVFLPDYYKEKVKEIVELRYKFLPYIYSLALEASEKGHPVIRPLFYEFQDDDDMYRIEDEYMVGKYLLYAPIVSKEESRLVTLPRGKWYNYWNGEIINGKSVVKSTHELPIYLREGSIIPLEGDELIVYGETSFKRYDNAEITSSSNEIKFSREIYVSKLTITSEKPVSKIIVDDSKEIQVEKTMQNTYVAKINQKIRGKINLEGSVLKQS
Procedure, shortened: (§1)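 Inhibition kinetics at 85 °C under the standard pNP-α-D-Glc assay (100 mM sodium citrate pH 5.0; stopped with sodium carbonate, A420). Enzyme per reaction: R400H 26 µg, R400G 45 µg, wild type 0.9 µg. Inhibitor ranges: 1-DNJ 0.02–25.0 µM, acarbose 10.0–500 µM, NB-DNJ 0.5–25.0 µM.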

MalA R400G [2] = target: T2, MalA R400G (Saccharolobus solfataricus, UniProt D0KQM8, R400G); test: IC50 determination on pNP-α-D-Glc, MalA R400G; type: biochemical, Saccharolobus solfataricus 98/2
T2 sequence (D0KQM8 1-700 R400G): T1 sequence (D0KQM8 1-700 R400H) with H400G
Procedure, shortened: (§2)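 Standard assay: 10 mM pNP-α-D-Glc in 100 mM sodium citrate pH 5.0, 85 °C, 2 min. Enzyme per reaction: WT 0.9 µg, R400H 26 µg, R400G 45 µg. Stopped on ice with sodium carbonate pH 10.2; A420 read at room temperature. Inhibitor ranges: 1-DNJ up to 5 mM, acarbose up to 9 mM, NB-DNJ up to 1 mM.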

MalA R400H [3] = target: T1, MalA R400H; test: IC50 determination on pNP-α-D-Glc, MalA R400H; type: biochemical, Saccharolobus solfataricus 98/2
Procedure, shortened: as §2

MalA wild-type [4] = target: T3, MalA wild-type (Saccharolobus solfataricus, UniProt D0KQM8); test: Inhibition kinetics; type: biochemical, Saccharolobus solfataricus 98/2
T3 sequence (D0KQM8 1-700): T1 sequence (D0KQM8 1-700 R400H) with H400R

MalA wild-type [5] = target: T3, MalA wild-type; test: IC50 determination on pNP-α-D-Glc, MalA wild-type; type: biochemical, Saccharolobus solfataricus 98/2
Procedure, shortened: as §2

MalA R400H [6] = target: T1, MalA R400H; test: Differential scanning fluorimetry with inhibitors/NAC, MalA R400H; type: binding, Saccharolobus solfataricus 98/2
Procedure, shortened: (§3)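 His-tagged MalA (WT, R400G or R400H) was expressed in E. coli BL21(DE3) RIL, heat-fractionated at 70 °C and Ni-purified. Each enzyme ([…]) was mixed with SYPRO Orange in 0.2 M sodium citrate pH 5.0, sodium phosphate pH 7.0 or sodium borate pH 8.5, in triplicate. Held 10 min at 25 °C, scanned 25–95 °C ([…]), then held 10 min. Ligands: 1-DNJ or NB-DNJ 0.1/0.8 mM, acarbose 0.4/1.0 mM, NAC 10/30 mM. Tm fitted on normalised fluorescence; SD from […] replicates.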

recombinant GAA [7] = details: cited from earlier work
MalA WT = target: T4, MalA WT (Saccharolobus solfataricus, UniProt D0KQM8); test: Differential scanning fluorimetry with inhibitors/NAC, MalA WT; type: binding, Saccharolobus solfataricus 98/2
T4 sequence (D0KQM8 1-700): T1 sequence (D0KQM8 1-700 R400H) with H400R
Procedure, shortened: as §3

MalA R400G [8] = target: T2, MalA R400G; test: Differential scanning fluorimetry with inhibitors/NAC, MalA R400G; type: binding, Saccharolobus solfataricus 98/2
Procedure, shortened: as §3

MalA R400G [9] = target: T2, MalA R400G; test: Inhibition kinetics; type: biochemical, Saccharolobus solfataricus 98/2
Procedure, shortened: as §1

recombinant GAA [10] = details: 10 mM NAC; cited from earlier work
α-glucosidase from rice = test: Differential scanning fluorimetry with NAC, α-glucosidase from rice; type: binding; details: GH31 GAA from rice, Figure S7
Procedure, shortened: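 Rice α-glucosidase (type V, 2.5 µg) in 0.2 M sodium borate pH 8.0 with SYPRO Orange, in triplicate, with NAC present. Thermal scan 25–95 °C in 1 °C increments every 0.5 min. Fluorescence normalised to each scan's maximum. Tm calculated per Niesen by curve fitting.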

COS-7 cells = details: transiently expressed in COS-7 cells, substrate MU-α-D-Glc; cited from earlier work
[11] = Melting temperature of the enzymes by differential scanning fluorimetry; type: physicochemical; details: for Tm: DSF
Procedure, shortened: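 Recombinant human GAA (2.5 µg) with SYPRO Orange in 150 mM NaCl plus 50 mM sodium phosphate pH 7.4 or 50 mM sodium acetate, in triplicate. Scanned 25–95 °C in 1 °C increments every 1 min. Fluorescence normalised to each scan's maximum. Tm derived per Niesen by curve fitting.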

CCCCN1C[C@H](O)[C@@H](O)[C@H](O)[C@H]1CO [NB-DNJ, N-butyldeoxynojirimycin]
Ki (MalA R400H [1]): 0.7 µM | Ki fold higher than WT (MalA R400H [1]; R400H vs MalA WT): 5.4 fold | IC50 (MalA R400G [2]): 55 ± 6.62 µM | IC50 (MalA R400H [3]): 5.7 ± 0.21 µM | Ki (MalA wild-type [4]): 0.13 µM | IC50 (MalA wild-type [5]): 1.7 ± 0.2 µM | Tm MalA R400H (MalA R400H [6]; 0.1 mM inhibitor): 64.7 ± 0.4 °C | Tm MalA R400H (MalA R400H [6]; 0.8 mM inhibitor): 61.7 ± 0.1 °C | IC50 (recombinant GAA [7]): 158 µM | Tm MalA WT (MalA WT; 0.1 mM inhibitor): 86 ± 0.7 °C | Tm MalA WT (MalA WT; 0.8 mM inhibitor): 85.1 ± 0.6 °C | Tm MalA R400G (MalA R400G [8]; 0.1 mM inhibitor): 65.6 ± 0.2 °C | Tm MalA R400G (MalA R400G [8]; 0.8 mM inhibitor): 63.5 ± 0.1 °C | Ki (MalA R400G [9]): 0.13 µM

CC(=O)N[C@@H](CS)C(=O)O [NAC, N-acetylcysteine]
Tm MalA R400H (MalA R400H [6]; 10 mM NAC): 64.9 ± 0.03 °C | Tm MalA R400H (MalA R400H [6]; 30 mM NAC): 67.7 ± 0.13 °C | increase of Tm (recombinant GAA [10]): 10.5 ± 0.5 °C and 10.5 °C | Tm MalA WT (MalA WT; 10 mM NAC): 75.8 ± 0.86 °C | Tm MalA WT (MalA WT; 30 mM NAC): 79.6 ± 0.54 °C | Tm MalA R400G (MalA R400G [8]; 10 mM NAC): 65.5 ± 0.04 °C | Tm MalA R400G (MalA R400G [8]; 30 mM NAC): 67.3 ± 0.11 °C | stabilising effect (α-glucosidase from rice): no stabilising effect

R600H: pathogenic human GAA mutant transiently expressed in COS-7 cells
activity compared to GAA wild-type (COS-7 cells): less than 2%

C[C@H]1O[C@H](O[C@H]2[C@H](O)[C@@H](O)[C@@H](O[C@H]3[C@H](O)[C@@H](O)C(O)O[C@@H]3CO)O[C@@H]2CO)[C@H](O)[C@@H](O)[C@@H]1N[C@H]1C=C(CO)[C@@H](O)[C@H](O)[C@H]1O (some centres unmarked) [Acarbose, acarbose]
Ki (MalA R400H [1]): 72 µM | IC50 (MalA R400G [2]): 912 ± 67.5 µM | IC50 (MalA R400H [3]): 830 ± 91.5 µM | Ki (MalA wild-type [4]): 0.98 µM | IC50 (MalA wild-type [5]): 20.2 ± 0.9 µM | Tm MalA R400H (MalA R400H [6]; 0.4 mM inhibitor): 64.2 ± 0.1 °C | Tm MalA R400H (MalA R400H [6]; 1.0 mM inhibitor): 64.2 ± 0.2 °C | Tm MalA WT (MalA WT; 0.4 mM inhibitor): 79.1 ± 0.9 °C | ΔTm (MalA WT; 0.4 mM inhibitor, vs no inhibitor): +2.0 °C | Tm MalA WT (MalA WT; 1.0 mM inhibitor): 79.8 ± 0.7 °C | Tm MalA R400G (MalA R400G [8]; 0.4 mM inhibitor): 65 ± 0.04 °C | Tm MalA R400G (MalA R400G [8]; 1.0 mM inhibitor): 65 ± 0.1 °C | Ki (MalA R400G [9]): 23 µM

OC[C@H]1NC[C@H](O)[C@@H](O)[C@@H]1O [1-DNJ, 1-deoxynojirimycin]
Ki (MalA R400H [1]): 2.2 µM | IC50 (MalA R400G [2]): 224 ± 41 µM | IC50 (MalA R400H [3]): 30 ± 2.3 µM | Ki (MalA wild-type [4]): 0.009 µM | IC50 (MalA wild-type [5]): 0.1 ± 0.01 µM | Tm MalA R400H (MalA R400H [6]; 0.1 mM inhibitor): 65.5 ± 0.2 °C | Tm MalA R400H (MalA R400H [6]; 0.8 mM inhibitor): 64.1 ± 0.1 °C | IC50 (recombinant GAA [7]): 20 µM | Tm MalA WT (MalA WT; 0.1 mM inhibitor): 84.1 ± 0.5 °C | Tm MalA WT (MalA WT; 0.8 mM inhibitor): 87.1 ± 0.3 °C | Tm MalA R400G (MalA R400G [8]; 0.1 mM inhibitor): 66.4 ± 0.2 °C | Tm MalA R400G (MalA R400G [8]; 0.8 mM inhibitor): 67.5 ± 0.3 °C | Ki (MalA R400G [9]): 1.4 µM

recombinant GAA: recombinant human lysosomal acid α-glucosidase
Tm ([11]; pH 4.0): 53.7 ± 0.2 °C | Tm ([11]; pH 7.4): 47.9 ± 0.7 °C | Tm difference, less than MalA WT at pH 8.5 ([11]; GAA at pH 4.0): 23.3 °C | Tm difference, less than MalA WT at pH 8.5 ([11]; GAA at pH 7.4): 29.1 °C
